# Assay results: ChEMBL document CHEMBL1147601, “Synthesis, biodistribution and micro-PET imaging of radiolabeled antimitotic agent T138067 analogues” (Bioorg Med Chem Lett, 2004)
# How the values were obtained:
# Mus musculus [1] = experiment: In vivo biodistribution of compound in lungs of MCF-7 transfected with IL-1alpha implanted athymic mice at 30 min post iv injection; format: ADME, organism-based, Lung; conditions: 0.5 h
# Method in brief: (§1)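 Tumor-bearing athymic mice 8 weeks after xenograft implantation; tail-vein iv dose of 1–3 mCi [11C]-labeled tracer (subpharmacologic) in conscious restrained animals. Killed by decapitation under halothane at 30 min. Tissues excised and weighed, decay-corrected radioactivity gamma-counted, expressed as % injected dose/g. Tumor/blood and tumor/muscle ratios taken from these values. Mean ± SD, n=3 mice.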
# [2] = In vivo biodistribution ratio in tumor to that of blood (T/B ratio) in MDA-MB-435 implanted athymic mice; format: functional
# Method in brief: (§2)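 Athymic mice 8 weeks after MDA-MB-435 xenograft implantation received a subpharmacologic iv tail-vein dose of the 11C-labelled tracer under conscious restraint. They were killed by decapitation under halothane at 30 min post injection. Tissues were excised and weighed, and decay-corrected radioactivity was gamma-counted as % id/g. The ratio is tumor %id/g over muscle or blood %id/g, given as mean ± SD of n=3 mice.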
# Mus musculus [3] = experiment: In vivo biodistribution of compound in heart of MCF-7 transfected with IL-1alpha implanted athymic mice at 30 min post iv injection; format: ADME, organism-based; conditions: 0.5 h; method in brief: as §1
# Mus musculus [4] = experiment: In vivo biodistribution of compound in liver of MDA-MB-435 implanted athymic mice at 30 min post iv injection; format: ADME, organism-based; conditions: 0.5 h; method in brief: as §1
# Mus musculus [5] = experiment: In vivo biodistribution of compound in spleen of MCF-7 transfected with IL-1alpha implanted athymic mice at 30 min post iv injection; format: ADME, organism-based; conditions: 0.5 h; method in brief: as §1
# Mus musculus [6] = experiment: In vivo biodistribution of compound in bone of MDA-MB-435 implanted athymic mice at 30 min post iv injection; format: ADME, organism-based, Bone element; conditions: 0.5 h; method in brief: as §1
# Mus musculus [7] = experiment: In vivo biodistribution of compound in bone of MCF-7 transfected with IL-1alpha implanted athymic mice at 30 min post iv injection; format: ADME, organism-based, Bone element; conditions: 0.5 h; method in brief: as §1
# [8] = In vivo biodistribution ratio in tumor to that of muscle (T/M ratio) in MDA-MB-435 implanted athymic mice; format: functional, Muscle tissue; method in brief: as §2
# Mus musculus [9] = experiment: In vivo biodistribution of compound in kidney of MCF-7 transfected with IL-1alpha implanted athymic mice at 30 min post iv injection; format: ADME, organism-based; conditions: 0.5 h; method in brief: as §1
# Mus musculus [10] = experiment: In vivo biodistribution of compound in kidneys of MDA-MB-435 implanted athymic mice at 30 min post iv injection; format: ADME, organism-based, Kidney; conditions: 0.5 h; method in brief: as §1
# Mus musculus [11] = experiment: In vivo biodistribution of compound in lungs of MDA-MB-435 implanted athymic mice at 30 min post iv injection; format: ADME, organism-based, Lung; conditions: 0.5 h; method in brief: as §1
# Mus musculus [12] = experiment: In vivo biodistribution of compound in brain of MDA-MB-435 implanted athymic mice at 30 min post iv injection; format: ADME, organism-based; conditions: 0.5 h; method in brief: as §1
# Mus musculus [13] = experiment: In vivo biodistribution of compound in spleen of MDA-MB-435 implanted athymic mice at 30 min post iv injection; format: ADME, organism-based; conditions: 0.5 h; method in brief: as §1
# Mus musculus [14] = experiment: In vivo biodistribution ratio in tumor to that of muscle (T/M ratio) in MCF-7 transfected with IL-1alpha implanted athymic mice; format: ADME, organism-based, Muscle tissue; method in brief: as §1
# Mus musculus [15] = experiment: In vivo biodistribution of compound in small intestine of MDA-MB-435 implanted athymic mice at 30 min post iv injection; format: ADME, organism-based; conditions: 0.5 h; method in brief: as §1
# Mus musculus [16] = experiment: In vivo biodistribution of compound in liver of MCF-7 transfected with IL-1alpha implanted athymic mice at 30 min post iv injection; format: ADME, organism-based; conditions: 0.5 h; method in brief: as §1
# Mus musculus [17] = experiment: In vivo biodistribution of compound in tumor of MCF-7 transfected with IL-1alpha implanted athymic mice at 30 min post iv injection; format: ADME, organism-based; conditions: 0.5 h; method in brief: as §1
# Mus musculus [18] = experiment: In vivo biodistribution of compound in muscle of MDA-MB-435 implanted athymic mice at 30 min post iv injection; format: ADME, organism-based, Muscle tissue; conditions: 0.5 h; method in brief: as §1
# Mus musculus [19] = experiment: In vivo biodistribution of compound in heart of MDA-MB-435 implanted athymic mice at 30 min post iv injection; format: ADME, organism-based; conditions: 0.5 h; method in brief: as §1
# Mus musculus [20] = experiment: In vivo biodistribution of compound in tumor of MDA-MB-435 implanted athymic mice at 30 min post iv injection; format: ADME, organism-based; conditions: 0.5 h; method in brief: as §1
# Mus musculus [21] = experiment: In vivo biodistribution of compound in small intestine of MCF-7 transfected with IL-1alpha implanted athymic mice at 30 min post iv injection; format: ADME, organism-based; conditions: 0.5 h; method in brief: as §1
# Mus musculus [22] = experiment: In vivo biodistribution of compound in brain of MCF-7 transfected with IL-1alpha implanted athymic mice at 30 min post iv injection; format: ADME, organism-based; conditions: 0.5 h; method in brief: as §1
# Mus musculus [23] = experiment: In vivo biodistribution of compound in blood of MDA-MB-435 implanted athymic mice at 30 min post iv injection; format: ADME, organism-based; conditions: 0.5 h; method in brief: as §1
# Mus musculus [24] = experiment: In vivo biodistribution of compound in muscle of MCF-7 transfected with IL-1alpha implanted athymic mice at 30 min post iv injection; format: ADME, organism-based, Muscle tissue; conditions: 0.5 h; method in brief: as §1
# [25] = In vivo biodistribution ratio in tumor to that of blood (T/B ratio) in MCF-7 transfected with IL-1alpha implanted athymic mice; format: ADME, organism-based; conditions: mouse; method in brief: as §1
# Mus musculus [26] = experiment: In vivo biodistribution of compound in blood of MCF-7 transfected with IL-1alpha implanted athymic mice at 30 min post iv injection; format: ADME, organism-based; conditions: 0.5 h; method in brief: as §1
smiles,measurement,setting,value
[11CH3]Oc1ccc(NS(=O)(=O)c2c(F)c(F)c(F)c(F)c2F)cc1F,Injected dose/g,Mus musculus [1],4.95%
same,Ratio,[2],5.63
same,Injected dose/g,Mus musculus [3],1.75%
same,Injected dose/g,Mus musculus [4],14.92%
same,Injected dose/g,Mus musculus [5],2.01%
same,Injected dose/g,Mus musculus [6],1.75%
same,Injected dose/g,Mus musculus [7],1.31%
same,Ratio,[8],1.01
same,Injected dose/g,Mus musculus [9],3.34%
same,Injected dose/g,Mus musculus [10],17.62%
same,Injected dose/g,Mus musculus [11],9.2%
same,Injected dose/g,Mus musculus [12],1.03%
same,Injected dose/g,Mus musculus [13],2.95%
same,Ratio,Mus musculus [14],0.89
same,Injected dose/g,Mus musculus [15],6.19%
same,Injected dose/g,Mus musculus [16],6.79%
same,Injected dose/g,Mus musculus [17],1.51%
same,Injected dose/g,Mus musculus [18],1.99%
same,Injected dose/g,Mus musculus [19],8.54%
same,Injected dose/g,Mus musculus [20],1.92%
same,Injected dose/g,Mus musculus [21],5.16%
same,Injected dose/g,Mus musculus [22],1.53%
same,Injected dose/g,Mus musculus [23],0.35%
same,Injected dose/g,Mus musculus [24],1.7%
same,Kp,[25],0.94
same,Injected dose/g,Mus musculus [26],1.68%
